In ChEMBL document CHEMBL1126849, “Synthesis of A-ring fluorinated derivatives of (17 alpha,20E/Z)-[125I]iodovinylestradiols: effect on receptor binding and receptor-mediated target tissue uptake” (J Med Chem, 1993):

Experiments:
[1] = biological target: Estrogen receptor (Mus musculus) (UniProt O08537+P19785); assay: Relative binding affinity (RBA) against murine cytoplasmic estrogen receptor incubated at 0-4 degree Celsius for 18 hours; assay type: protein assay
Outline: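 Competitive binding on murine uterine cytoplasmic extract with 20 nM [3H]estradiol and competitor steroids at 2 nM–20 μM, incubated 18 h at 0–4 °C. RBA = 100 × ratio of […] concentration giving 50% competition for specific binding. Mean of three experiments with SD.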

[2] = test system: Rattus norvegicus; assay: Biodistribution in kidney of immature female rat after 3 hour administration of 3 micro Ci (111 kBq) in the absence of 60 microg estradiol; assay type: ADME, organism-based; settings: in vivo
Outline: (§1)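 Immature female Long Evans rats (21–24 days, 45–70 g), unanesthetized in retention cages, given 3 µCi (111 kBq) 125I-labeled steroid i.v. via lateral tail vein. Vehicle was ethanol diluted in saline containing 1% Tween-80, giving 9% ethanol final. The blocking group received 60 µg unlabeled estradiol co-injected. Rats were killed under ether by axillary bleeding, and tissues were KCl-washed and gamma-counted. Data are %ID/g, mean ± SE, n=3–5.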

[3] = test system: Rattus norvegicus; assay: Biodistribution in thyroid of immature female rat after 5 hour administration of 3 micro Ci (111 kBq) in the absence of 60 microg estradiol; assay type: ADME, organism-based, Thyroid gland; settings: in vivo
Outline: (§2)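 Immature female Long Evans rats (21–24 days, 45–70 g), three to five per group, given 125I-labeled steroid (3 μCi, 111 kBq) by lateral tail vein without anesthesia. Vehicle: ethanol diluted in saline with 1% Tween-80, final ethanol 9%, 0.22 μm filtered. +E2 groups received 60 μg unlabeled estradiol co-injected. Killed under ether at set times; tissues KCl-washed, blotted, weighed, gamma counted; %ID/g, mean with SE.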

[4] = test system: Rattus norvegicus; assay: Biodistribution in lungs of immature female rat after 1 hr administration of 3 micro Ci (111 kBq) in the presence of (+E2); assay type: ADME, organism-based, Lung; settings: in vivo; outline: as §1
[5] = test system: Rattus norvegicus; assay: Biodistribution in kidney of immature female rat after 12 hour administration of 3 micro Ci (111 kBq) in the absence of 60 microg estradiol; assay type: ADME, organism-based; settings: in vivo; outline: as §1
[6] = test system: Rattus norvegicus; assay: Biodistribution in thyroid of immature female rat after 1 hr administration of 3 micro Ci (111 kBq) in the presence of (+E2); assay type: ADME, organism-based, Thyroid gland; settings: in vivo; outline: as §2
[7] = test system: Rattus norvegicus; assay: Biodistribution in liver of immature female rat after 5 hour administration of 3 micro Ci (111 kBq) in the absence of 60 microg estradiol; assay type: ADME, organism-based; settings: in vivo; outline: as §1
[8] = test system: Rattus norvegicus; assay: Biodistribution in lungs of immature female rat after 12 hour administration of 3 micro Ci (111 kBq) in the absence of 60 microg estradiol; assay type: ADME, organism-based, Lung; settings: in vivo; outline: as §2
[9] = test system: Rattus norvegicus; assay: Biodistribution in uterus of immature female rat after 1 hr administration of 3 micro Ci (111 kBq) in the absence of 60 microg estradiol; assay type: ADME, organism-based; settings: in vivo
Outline: (§3)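 Immature female Long Evans rats (21–24 days, 45–70 g), 3–5 per group, unanesthetized in retention cages, given 3 μCi (111 kBq) 125I-labeled steroid by lateral tail vein. Vehicle: ethanol diluted with saline containing 1% Tween-80, final ethanol 9%. +E2 group co-injected 60 μg unlabeled estradiol (1 h only). Killed under ether; tissues KCl-washed, weighed, gamma-counted. Output: %ID/g (mean, SE) and uterus to blood or nontarget (muscle, spleen, lungs) ratios.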

[10] = test system: Rattus norvegicus; assay: Biodistribution in spleen of immature female rat after 5 hour administration of 3 micro Ci (111 kBq) in the absence of 60 microg estradiol; assay type: ADME, organism-based; settings: in vivo; outline: as §2
[11] = test system: Rattus norvegicus; assay: Biodistribution in lungs of immature female rat after 3 hour administration of 3 micro Ci (111 kBq) in the absence of 60 microg estradiol; assay type: ADME, organism-based, Lung; settings: in vivo; outline: as §2
[12] = test system: Rattus norvegicus; assay: Biodistribution in blood of immature female rat after 12 hour administration of 3 micro Ci (111 kBq) in the absence of 60 microg estradiol; assay type: ADME, organism-based; settings: in vivo; outline: as §1
[13] = test system: Rattus norvegicus; assay: Biodistribution in uterus / spleen, muscle, lungs of immature female rat after 12 hour administration of 3 micro Ci (111 kBq) in the absence of 60 microg estradiol; assay type: ADME, organism-based; settings: in vivo; outline: as §3
[14] = test system: Rattus norvegicus; assay: Biodistribution in spleen of immature female rat after 12 hour administration of 3 micro Ci (111 kBq) in the absence of 60 microg estradiol; assay type: ADME, organism-based; settings: in vivo; outline: as §2
[15] = test system: Rattus norvegicus; assay: Biodistribution in spleen of immature female rat after 3 hour administration of 3 micro Ci (111 kBq) in the absence of 60 microg estradiol; assay type: ADME, organism-based; settings: in vivo; outline: as §2
[16] = test system: Rattus norvegicus; assay: Biodistribution in uterus / blood of immature female rat after 5 hour administration of 3 micro Ci (111 kBq) in the absence of 60 microg estradiol; assay type: ADME, organism-based; settings: in vivo
Outline: (§4)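 Same in vivo procedure: immature female Long Evans rats (21–24 days), three to five per group, 3 μCi (111 kBq) tracer i.v. via tail vein in 9% ethanol/saline/1% Tween-80, ± 60 μg estradiol co-injected at 1 h. Uterus %ID/g (gamma counting) divided by blood, or by nontarget organ (muscle, spleen, lungs), %ID/g to give ratios.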

[17] = test system: Rattus norvegicus; assay: Biodistribution in thyroid of immature female rat after 3 hour administration of 3 micro Ci (111 kBq) in the absence of 60 microg estradiol; assay type: ADME, organism-based, Thyroid gland; settings: in vivo; outline: as §2
[18] = test system: Rattus norvegicus; assay: Biodistribution in kidney of immature female rat after 1 hr administration of 3 micro Ci (111 kBq) in the presence of (+E2); assay type: ADME, organism-based; settings: in vivo; outline: as §1
[19] = test system: Rattus norvegicus; assay: Biodistribution in blood of immature female rat after 3 hour administration of 3 micro Ci (111 kBq) in the absence of 60 microg estradiol; assay type: ADME, organism-based; settings: in vivo; outline: as §1
[20] = test system: Rattus norvegicus; assay: Biodistribution in uterus / blood of immature female rat after 1 hr administration of 3 micro Ci (111 kBq) in the absence of 60 microg estradiol; assay type: ADME, organism-based; settings: in vivo; outline: as §4
[21] = test system: Rattus norvegicus; assay: Biodistribution in blood of immature female rat after 1 hr administration of 3 micro Ci (111 kBq) in the presence of (+E2); assay type: ADME, organism-based; settings: in vivo; outline: as §1
[22] = test system: Rattus norvegicus; assay: Biodistribution in spleen of immature female rat after 1 hr administration of 3 micro Ci (111 kBq) in the absence of 60 microg estradiol; assay type: ADME, organism-based; settings: in vivo; outline: as §2
[23] = test system: Rattus norvegicus; assay: Biodistribution in thyroid of immature female rat after 12 hour administration of 3 micro Ci (111 kBq) in the absence of 60 microg estradiol; assay type: ADME, organism-based, Thyroid gland; settings: in vivo; outline: as §2
[24] = test system: Rattus norvegicus; assay: Biodistribution in uterus of immature female rat after 12 hour administration of 3 micro Ci (111 kBq) in the absence of 60 microg estradiol; assay type: ADME, organism-based; settings: in vivo; outline: as §3
[25] = test system: Rattus norvegicus; assay: Biodistribution in uterus / spleen, muscle, lungs of immature female rat after 1 hr administration of 3 micro Ci (111 kBq) in the presence of (+E2); assay type: ADME, organism-based; settings: in vivo; outline: as §4
[26] = test system: Rattus norvegicus; assay: Biodistribution in fat of immature female rat after 1 hr administration of 3 micro Ci (111 kBq) in the absence of 60 microg estradiol; assay type: ADME, organism-based, Adipose tissue; settings: in vivo; outline: as §1
[27] = test system: Rattus norvegicus; assay: Biodistribution in blood of immature female rat after 1 hr administration of 3 micro Ci (111 kBq) in the absence of 60 microg estradiol; assay type: ADME, organism-based; settings: in vivo; outline: as §1
[28] = test system: Rattus norvegicus; assay: Biodistribution in muscle of immature female rat after 1 hr administration of 3 micro Ci (111 kBq) in the absence of 60 microg estradiol; assay type: ADME, organism-based, Muscle tissue; settings: in vivo; outline: as §2
[29] = test system: Rattus norvegicus; assay: Biodistribution in uterus / spleen, muscle, lungs of immature female rat after 1 hr administration of 3 micro Ci (111 kBq) in the absence of 60 microg estradiol; assay type: ADME, organism-based; settings: in vivo; outline: as §4
[30] = test system: Rattus norvegicus; assay: Biodistribution in fat of immature female rat after 1 hr administration of 3 micro Ci (111 kBq) in the presence of (+E2); assay type: ADME, organism-based, Adipose tissue; settings: in vivo; outline: as §1

Estrogen receptor (Mus musculus), sequence (O08537 whole entry, looked up): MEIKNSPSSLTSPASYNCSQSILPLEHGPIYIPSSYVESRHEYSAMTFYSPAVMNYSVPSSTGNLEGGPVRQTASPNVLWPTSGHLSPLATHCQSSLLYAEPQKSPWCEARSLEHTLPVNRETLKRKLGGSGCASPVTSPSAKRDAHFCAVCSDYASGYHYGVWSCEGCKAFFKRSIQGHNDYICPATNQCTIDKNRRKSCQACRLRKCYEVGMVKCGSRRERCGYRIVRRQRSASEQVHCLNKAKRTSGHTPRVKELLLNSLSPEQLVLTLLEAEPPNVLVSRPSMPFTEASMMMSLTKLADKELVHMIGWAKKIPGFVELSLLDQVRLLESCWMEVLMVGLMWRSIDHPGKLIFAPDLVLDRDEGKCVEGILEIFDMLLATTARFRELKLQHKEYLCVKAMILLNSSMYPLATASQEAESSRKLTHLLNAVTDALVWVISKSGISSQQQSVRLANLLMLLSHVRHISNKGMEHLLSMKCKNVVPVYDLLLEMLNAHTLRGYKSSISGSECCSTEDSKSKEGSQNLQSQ
Estrogen receptor (Mus musculus), sequence (P19785 whole entry, looked up): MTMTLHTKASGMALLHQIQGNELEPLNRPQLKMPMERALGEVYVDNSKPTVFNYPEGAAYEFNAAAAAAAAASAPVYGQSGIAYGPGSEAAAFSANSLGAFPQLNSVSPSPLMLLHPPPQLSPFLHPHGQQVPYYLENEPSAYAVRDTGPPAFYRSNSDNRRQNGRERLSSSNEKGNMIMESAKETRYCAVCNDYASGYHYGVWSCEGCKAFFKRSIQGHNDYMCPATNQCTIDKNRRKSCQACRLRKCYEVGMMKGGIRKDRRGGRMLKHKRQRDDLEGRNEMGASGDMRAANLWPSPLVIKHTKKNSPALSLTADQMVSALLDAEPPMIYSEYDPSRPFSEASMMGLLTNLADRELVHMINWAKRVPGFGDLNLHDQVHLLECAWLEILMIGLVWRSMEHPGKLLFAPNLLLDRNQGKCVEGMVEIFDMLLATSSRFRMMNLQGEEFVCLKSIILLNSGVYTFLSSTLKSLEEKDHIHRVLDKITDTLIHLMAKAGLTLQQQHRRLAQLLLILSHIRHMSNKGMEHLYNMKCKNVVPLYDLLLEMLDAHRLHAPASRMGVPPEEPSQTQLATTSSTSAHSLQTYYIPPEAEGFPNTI

Row | Structure (SMILES) | RBA [1] | ID/g [2] [%] | ID/g [3] [%] | ID/g [4] [%] | ID/g [5] [%] | ID/g [6] [%] | ID/g [7] [%] | ID/g [8] [%] | ID/g [9] [%] | ID/g [10] [%] | ID/g [11] [%] | ID/g [12] [%] | uterus to nontarget tissue ratio [13] [%] | ID/g [14] [%] | ID/g [15] [%] | uterus to blood ratio [16] [%] | ID/g [17] [%] | ID/g [18] [%] | ID/g [19] [%] | uterus-to-blood ratio of %ID/g [20] [%] | other results
1 | C[C@@H]1Cc2cc(O)c(F)cc2[C@H]2CC[C@@]3(C)[C@@H](CC[C@@]3(O)/C=C/I)[C@H]12 | 12.1 | 0.29 | 203 | 0.53 | 0.15 | 114 | 1.38 | 0.12 | 1.03 | 0.18 | 0.28 | 0.12 | 2.55 | 0.12 | 0.43 | 3.69 | 197 | 0.49 | 0.2 | 4.49 | ID/g [21]: 0.29%; ID/g [22]: 0.31%; ID/g [23]: 446%; ID/g [24]: 0.35%; uterus-to-nontarget tissue uptake ratio [25]: 1.09%; ID/g [26]: 1.5%; ID/g [27]: 0.29%; ID/g [28]: 0.61%; uterus-to-nontarget tissue uptake ratio [29]: 3.3%; ID/g [30]: 1.48%
2 | C[C@@H]1Cc2c(ccc(O)c2F)[C@H]2CC[C@@]3(C)[C@@H](CC[C@@]3(O)/C=C\I)[C@H]12 | 36.8 | 0.85 | 380 | 0.67 | 0.29 | 98 | 1.36 | 0.24 | 3.55 | 0.57 | 0.46 | 0.21 | 17.02 | 0.25 | 0.72 | 10.01 | 304 | 0.79 | 0.39 | 8.35 | ID/g [21]: 0.45%; ID/g [22]: 1.16%; ID/g [23]: 898%; ID/g [24]: 3.45%; uterus-to-nontarget tissue uptake ratio [25]: 0.88%; ID/g [26]: 1.3%; ID/g [27]: 0.44%; ID/g [28]: 0.45%; ID/g [29]: 5.41%; ID/g [30]: 1.39%
3 | C[C@]12CC[C@@H]3c4ccc(O)c(F)c4CC[C@H]3[C@@H]1CC[C@@]2(O)/C=C/I | 55.9 | 0.59 | 208 | 0.75 | 0.08 | 65.69 | 1.21 | 0.1 | 3.75 | 0.17 | 0.57 | 0.16 | 5.4 | 0.1 | 0.36 | 9.01 | 128 | 0.87 | 0.96 | 5.42 | ID/g [21]: 0.81%; ID/g [22]: 0.59%; ID/g [23]: 385%; ID/g [24]: 0.43%; uterus-to-nontarget tissue uptake ratio [25]: 1.17%; ID/g [26]: 2.97%; ID/g [27]: 0.78%; ID/g [28]: 0.46%; uterus-to-nontarget tissue uptake ratio [29]: 6.39%; ID/g [30]: 1.14%
4 | C[C@]12CC[C@@H]3c4ccc(O)c(F)c4CC[C@H]3[C@@H]1CC[C@@]2(O)/C=C\I | 66.9 | 0.82 | 117 | 1.14 | 0.74 | 50.6 | 1.64 | 0.8 | 10.44 | 0.4 | 0.85 | 0.24 | 31.56 | 0.43 | 0.48 | 22.6 | 87.39 | 0.85 | 0.48 | 15.19 | ID/g [21]: 0.55%; ID/g [22]: 1.02%; ID/g [23]: 488%; ID/g [24]: 6.02%; uterus-to-nontarget tissue uptake ratio [25]: 1.21%; ID/g [26]: 4.3%; ID/g [27]: 0.71%; ID/g [28]: 1.26%; uterus-to-nontarget tissue uptake ratio [29]: 8.31%; ID/g [30]: 3.41%
5 | CO[C@H]1C[C@@]2(C)[C@@H](CC[C@@]2(O)/C=C/I)[C@@H]2CCc3cc(O)c(F)cc3[C@H]21 | 13.5 | 0.96 | 412 | 1.22 | 0.15 | 243 | 3.11 | 0.13 | 4.41 | 0.82 | 0.62 | 0.11 | 6.75 | 0.18 | 0.8 | 12.41 | 355 | 1.58 | 0.38 | 9.82 | ID/g [21]: 0.51%; ID/g [22]: 0.83%; ID/g [23]: 571%; ID/g [24]: 1.2%; uterus-to-nontarget tissue uptake ratio [25]: 0.86%; ID/g [26]: 3.34%; ID/g [27]: 0.45%; ID/g [28]: 0.87%; uterus-to-nontarget tissue uptake ratio [29]: 4.78%; ID/g [30]: 4.31%
